Holding throughout (type): functional
Assay [1] concerns Klebsiella pneumoniae. Briefly: Antimicrobial activity against CTX-M-2 producing Klebsiella pneumoniae with PFGE pulsotype A by Etest. A digest of the protocol: (§1)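 Clinical K. pneumoniae isolates from a neonatal ICU outbreak near São Paulo were typed by XbaI PFGE using Tenover criteria. Cultures were grown in LB broth at 37°C. Etest MICs followed the manufacturer's instructions, with cefotaxime and ceftazidime each tested with and without clavulanic acid.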

For assay [2], the system named is Klebsiella pneumoniae. Briefly: Antimicrobial activity against CTX-M-2 and TEM-1 producing Klebsiella pneumoniae transconjugants/transformants with PFGE pulsotype B by Etest. A digest of the protocol:
(§2)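 The recipient was E. coli XL1-Blue Rifr NAr. Plasmids moved by broth mating, with transconjugants selected on LB agar containing ampicillin, rifampin and nalidixic acid, each at 50 μg/ml. Where mating failed, alkaline-lysis plasmid extracts were electroporated and selected on ampicillin 50 μg/ml. β-lactam MICs were read by Etest, with and without clavulanic acid.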

Assay [3] relates to Klebsiella pneumoniae. Put plainly: Antimicrobial activity against CTX-M-2 and TEM-1 producing Klebsiella pneumoniae transconjugants/transformants with PFGE pulsotype H by Etest. A digest of the protocol:
as §2

Assay [4] concerns Klebsiella pneumoniae. Briefly: Antimicrobial activity against CTX-M-2 and TEM-1 producing Klebsiella pneumoniae transconjugants/transformants with PFGE pulsotype I by Etest. The essentials: as §2
Assay [5] concerns Klebsiella pneumoniae. Briefly: Antimicrobial activity against CTX-M-2 producing Klebsiella pneumoniae with PFGE pulsotype F by Etest.
The test system of assay [6] is Klebsiella pneumoniae. Briefly: Antimicrobial activity against CTX-M-2 producing Klebsiella pneumoniae with PFGE pulsotype B by Etest. A digest of the protocol:
as §1

Assay [7] has as its system Klebsiella pneumoniae. Put plainly: Antimicrobial activity against CTX-M-2 and TEM-1 producing Klebsiella pneumoniae transconjugants/transformants with PFGE pulsotype J by Etest. A digest of the protocol:
as §2

In assay [8] the test system is Klebsiella pneumoniae. Briefly: Antimicrobial activity against CTX-M-59 producing Klebsiella pneumoniae with PFGE pulsotype G by Etest. A digest of the protocol:
as §1

Assay [9] deals with Klebsiella pneumoniae. Briefly: Antimicrobial activity against CTX-M-59 and TEM-1 producing Klebsiella pneumoniae transconjugants/transformants with PFGE pulsotype C by Etest. The essentials:
as §2

In assay [10] the test system is Klebsiella pneumoniae. Put plainly: Antimicrobial activity against CTX-M-59 producing Klebsiella pneumoniae with PFGE pulsotype C by Etest.
For assay [11], the system named is Klebsiella pneumoniae. Put plainly: Antimicrobial activity against CTX-M-2 and TEM-1 producing Klebsiella pneumoniae transconjugants/transformants with PFGE pulsotype A by Etest. A digest of the protocol:
as §2

Assay [12] concerns Klebsiella pneumoniae. Put plainly: Antimicrobial activity against CTX-M-2 producing Klebsiella pneumoniae with PFGE pulsotype I by Etest.
The subject of assay [13] is Escherichia coli. Put plainly: Antimicrobial activity against Escherichia coli str. K-12 substr. DH10B harboring plasmid CTX-M-2. The note with it: K-12 DH10B. A digest of the protocol:
(§3)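 blaCTX-M PCR products were cut with XbaI/BamHI and cloned into pBC-SK(−), then electroporated into E. coli DH10B. Transformants were selected on LB agar with ampicillin 50 μg/ml and chloramphenicol 30 μg/ml, and sequences were confirmed. These clones were used for β-lactam MICs, with and without clavulanic acid.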

The subject of assay [14] is Escherichia coli. Briefly: Antimicrobial activity against Escherichia coli str. K-12 substr. DH10B harboring plasmid CTX-M-59. As to conditions: K-12 DH10B. The essentials: as §3
Assay [15] deals with Klebsiella pneumoniae. Put plainly: Antimicrobial activity against SHV-5 producing Klebsiella pneumoniae with PFGE pulsotype D by Etest. A digest of the protocol:
as §1

Assay [16] relates to Klebsiella pneumoniae. Put plainly: Antimicrobial activity against CTX-M-2 and TEM-1 producing Klebsiella pneumoniae transconjugants/transformants with PFGE pulsotype F by Etest. The essentials:
as §2

The test system of assay [17] is Klebsiella pneumoniae. Briefly: Antimicrobial activity against CTX-M-2 producing Klebsiella pneumoniae with PFGE pulsotype J by Etest.
Assay [18] relates to Klebsiella pneumoniae. Put plainly: Antimicrobial activity against CTX-M-59 and TEM-1 producing Klebsiella pneumoniae transconjugants/transformants with PFGE pulsotype G by Etest. The essentials:
as §2

The subject of assay [19] is Klebsiella pneumoniae. Put plainly: Antimicrobial activity against SHV-5 producing Klebsiella pneumoniae transconjugants/transformants with PFGE pulsotype D by Etest. The essentials:
as §2

Assay [20] deals with Klebsiella pneumoniae. Briefly: Antimicrobial activity against CTX-M-2 producing Klebsiella pneumoniae with PFGE pulsotype H by Etest. A digest of the protocol: as §1
Assay [21] has as its system Klebsiella pneumoniae. Briefly: Antimicrobial activity against CTX-M-59 producing Klebsiella pneumoniae with PFGE pulsotype E by Etest.
In assay [22] the test system is Klebsiella pneumoniae. Briefly: Antimicrobial activity against CTX-M-59 and TEM-1 producing Klebsiella pneumoniae transconjugants/transformants with PFGE pulsotype E by Etest. A digest of the protocol: as §2

In brackets after ≈: the same amount, converted by molar mass.

Regarding `C[C@@H](O)[C@H]1C(=O)N2C(C(=O)O)=C(S[C@@H]3CN[C@H](C(=O)Nc4cccc(C(=O)O)c4)C3)[C@H](C)[C@H]12`, the minimum inhibitory concentration (MIC) (usually the least concentration at which growth counts as inhibited) in assay [1] is 1.5 µg/mL (≈ 3.15 µM); in [2] it was 0.125 µg/mL (≈ 0.263 µM); in [3] it was 0.094 µg/mL (≈ 0.198 µM); in assay [4], 0.032 µg/mL (≈ 0.0673 µM); in [5], 1.5 µg/mL (≈ 3.15 µM); in assay [6], 1 µg/mL (≈ 2.1 µM). Also, the MIC in assay [7] amounted to 0.094 µg/mL (≈ 0.198 µM); in assay [8], 1.5 µg/mL (≈ 3.15 µM); in assay [9], 0.064 µg/mL (≈ 0.135 µM); in assay [10] it was 1.5 µg/mL (≈ 3.15 µM); in [11] it was 0.125 µg/mL (≈ 0.263 µM); in assay [12] it was 1 µg/mL (≈ 2.1 µM). The MIC in [13] amounted to 0.016 µg/mL (≈ 0.0336 µM); in assay [14], 0.016 µg/mL (≈ 0.0336 µM); in assay [15] it was 0.094 µg/mL (≈ 0.198 µM); in assay [16], 0.125 µg/mL (≈ 0.263 µM); in assay [17], 1.5 µg/mL (≈ 3.15 µM); in assay [18], 0.125 µg/mL (≈ 0.263 µM). For the same molecule, the minimal inhibitory concentration (MIC) in [19] was determined as 0.012 µg/mL (≈ 0.0252 µM); in assay [20] it was 2 µg/mL (≈ 4.21 µM); in [21], 1.5 µg/mL (≈ 3.15 µM); in [22] it was 0.094 µg/mL (≈ 0.198 µM).
`CO/N=C(\C(=O)N[C@@H]1C(=O)N2C(C(=O)[O-])=C(C[N+]3(C)CCCC3)CS[C@H]12)c1csc(N)n1`: the MIC in [2] is 256 µg/mL (≈ 533 µM); in [5] it was above 256 µg/mL; in assay [6] it was 128 µg/mL (≈ 266 µM); in assay [8], 32 µg/mL (≈ 66.6 µM); in assay [10], 256 µg/mL (≈ 533 µM); in [12], 256 µg/mL (≈ 533 µM). Besides, the MIC is 4 µg/mL (≈ 8.32 µM) in assay [13]; 4 µg/mL (≈ 8.32 µM) in assay [14]; 4 µg/mL (≈ 8.32 µM) in assay [15]; 12 µg/mL (≈ 25 µM) in [17]; 1.5 µg/mL (≈ 3.12 µM) in assay [19]; above 256 µg/mL in assay [20].
For the molecule `C[C@H]1[C@H](NC(=O)/C(=N\OC(C)(C)C(=O)O)c2csc(N)n2)C(=O)N1S(=O)(=O)O` [AZTREONAM], the minimal inhibitory concentration (MIC) in assay [1] was 24 µg/mL (≈ 55.1 µM); in assay [2], 256 µg/mL (≈ 588 µM); in assay [3] it was above 256 µg/mL; in assay [4] it was above 256 µg/mL; in assay [5] it was 256 µg/mL (≈ 588 µM); in assay [6], 48 µg/mL (≈ 110 µM). Moreover, the MIC was above 256 µg/mL in [7]; 64 µg/mL (≈ 147 µM) in assay [8]; above 256 µg/mL in [9]; 32 µg/mL (≈ 73.5 µM) in assay [10]; above 256 µg/mL in assay [11]; 24 µg/mL (≈ 55.1 µM) in assay [12]. Moreover, the MIC was 12 µg/mL (≈ 27.6 µM) in assay [13]; 12 µg/mL (≈ 27.6 µM) in [14]; 256 µg/mL (≈ 588 µM) in assay [15]; above 256 µg/mL in assay [16]; 128 µg/mL (≈ 294 µM) in assay [17]; above 256 µg/mL in assay [18]. In addition, the minimal inhibitory concentration (MIC) in assay [19] is above 256 µg/mL; in [20], 48 µg/mL (≈ 110 µM); in assay [21], 32 µg/mL (≈ 73.5 µM); in [22] it was 48 µg/mL (≈ 110 µM).
For the molecule `O=C(O)c1cn(C2CC2)c2cc(N3CCNCC3)c(F)cc2c1=O` [CIPROFLOXACIN], the minimal inhibitory concentration (MIC) in assay [1] is 0.023 µg/mL (≈ 0.0694 µM); in assay [6], 0.032 µg/mL (≈ 0.0966 µM); in assay [8] it was 0.125 µg/mL (≈ 0.377 µM); in assay [10], 0.032 µg/mL (≈ 0.0966 µM); in assay [12], 0.032 µg/mL (≈ 0.0966 µM); in assay [15] it was 0.023 µg/mL (≈ 0.0694 µM). For the same molecule, the minimum inhibitory concentration (MIC) was determined as 0.023 µg/mL (≈ 0.0694 µM) in assay [17], 0.023 µg/mL (≈ 0.0694 µM) in assay [20] and 0.032 µg/mL (≈ 0.0966 µM) in assay [21].
For GENTAMICIN, the minimum inhibitory concentration (MIC) in [1], in assay [2], in [3], in [4], in assay [5] and in assay [6] was above 256 µg/mL throughout. In addition, the MIC in assay [7] was 128 µg/mL; in assay [8], above 256 µg/mL; in assay [9], above 256 µg/mL; in [10], above 256 µg/mL; in assay [11], above 256 µg/mL; in assay [12] it was 256 µg/mL. Further, the minimum inhibitory concentration (MIC) in [15] is 24 µg/mL; in assay [16], above 256 µg/mL; in assay [18], above 256 µg/mL; in assay [19] it was 24 µg/mL; in assay [20], above 256 µg/mL; in [21] it was above 256 µg/mL. The molecule further gave an MIC in assay [22] above 256 µg/mL.

These data come from ChEMBL document CHEMBL1255347, “Multiclonal outbreak of Klebsiella pneumoniae producing extended-spectrum beta-lactamase CTX-M-2 and novel variant CTX-M-59 in a neonatal intensive care unit in Brazil” (2008).
